# Most compounds without a hit are left out; they make up all but 2.9% or so of the library.
# CHO-K1 Ca PAM: counter-screen for M1 PAMs: effect in parental CHO-K1 cells | 0.02% of 360,000 active | ATP EC20, Fluo-8 calcium fluorescence; 0% at ATP EC20, 100% at ATP max | activation, % at 3 µM;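 active means activation above the run cutoff, the mean activation of all test compounds plus 3 SD, cut at about 40% in these data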;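 further: peak over basal fluorescence ratio in a 140 s read after ATP addition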
# CHO parental Ca: counter-screen: ATP calcium response change in parental CHO cells; parental CHO-K1, ATP-induced calcium, Fluo-8 fluorescence; inhibition, % at 5.6 µM; 0.63% of 330,000 active;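 active means inhibition above that plate's mean sample inhibition plus 3 SD, cut at about 26% in these data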;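 further: 0% = ATP-challenged DMSO wells and 100% = DMSO wells without ATP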
#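 Measured by: calcium-sensitive Fluo-8 fluorescence / Test system: CHO parental line / Controls: ATP-challenged DMSO wells low, unchallenged DMSO wells high / Measure: % inhibition / Compound: single nominal dose of 5.6 µM per compound / Replicates: single well per compound, no replicates / Reagent: ATP as calcium-mobilizing challenge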
# CHO-K1 Ca ag: M1 agonist counterscreen hit in parental CHO-K1 cells; 0.48% of 360,000 active; Fluo-8 calcium fluorescence; scaled to maximal ATP response, vehicle zero; activation, % at 3 µM; in the data active means activation above about 15%;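 further: untransfected CHO-K1 host cells lacking M1 receptor as counterscreen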
# CHO-K1 Ca antag: nonselective inhibitor or artifact in parental CHO-K1 cells; ATP-induced calcium, Fluo-8 fluorescence; inhibition, % at 3 µM; 0.6% of 360,000 active; AID 602250;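 active means inhibition above a per-plate cutoff, the plate's mean sample inhibition plus 3 SD, cut at about 24% in these data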;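 further: 0% = DMSO plus EC80 ATP and 100% = DMSO alone without ATP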
# OX1R antag-1: blocks the human orexin 1 receptor | 1.8% of 330,000 active | AID 485270 | inhibition, % at 6.6 µM | OX1R-expressing cells, FRET antagonist read-out; in the data active means inhibition mostly above about 38%, no sharp cut-off; inactive means mostly below about 40%;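 further: 0% = agonist challenge alone and 100% = reference antagonist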
# Target sequence (O43613 whole entry, looked up): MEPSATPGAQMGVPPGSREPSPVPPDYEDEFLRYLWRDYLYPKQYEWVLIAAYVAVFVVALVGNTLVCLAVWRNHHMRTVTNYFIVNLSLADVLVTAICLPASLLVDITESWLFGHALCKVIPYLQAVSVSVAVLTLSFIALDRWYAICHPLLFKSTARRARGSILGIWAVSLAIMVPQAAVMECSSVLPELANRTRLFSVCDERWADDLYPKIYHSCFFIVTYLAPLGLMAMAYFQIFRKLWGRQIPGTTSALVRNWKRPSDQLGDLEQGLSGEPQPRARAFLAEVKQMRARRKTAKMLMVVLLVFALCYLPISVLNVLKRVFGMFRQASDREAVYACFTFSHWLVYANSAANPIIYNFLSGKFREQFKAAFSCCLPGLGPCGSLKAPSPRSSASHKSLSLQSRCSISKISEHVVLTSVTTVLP
# OX1R antag-2: blocks the human orexin 1 receptor; CHO/OX1R cells, Fluo-8 calcium fluorescence, orexin A; AID 434989; inhibition, % at 5 µM; 0.43% of 330,000 active;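 active means inhibition above its plate's threshold, mean inhibition of all tested compounds on the plate plus 3 SD, cut at about 37% in these data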;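 further: 0% = orexin A challenge wells and 100% = SB-334867-A antagonist wells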
# * = called active by the depositor; . = not tested or not shown.
SMILES,CHO-K1 Ca PAM,CHO parental Ca,CHO-K1 Ca ag,CHO-K1 Ca antag,OX1R antag-1,OX1R antag-2
CCOC(=O)CNS(=O)(=O)c1cc(-c2nnc(Nc3ccc4c(c3)OCO4)c3ccccc23)ccc1C,10.4,56.7*,3.8,-4.3,24.5,70.8*
COc1ccc(C(=O)N2CCN(S(=O)(=O)c3ccc(Cl)cc3)CC2)cc1OC,20.1,4.9,1.7,-7.3,7.6,-28.6
O=[N+]([O-])c1ccc(/C=N/Nc2ccc3ccccc3c2)o1,5.0,42.5*,12.0,22.7,29.9,36.7
C=CCNC(=S)N/N=C(\C)c1ccc(-n2ccnc2)cc1,16.7,0.0,-0.1,-0.1,13.2,0.3
Nc1nc(-c2ccc(F)cc2)cc(C(F)(F)F)n1,1.4,4.5,-0.7,1.8,5.1,3.4
CCOC(=O)CC1CCCCN1C(=O)c1cc(COc2cccc3cnccc23)on1 (stereo unspecified),-29.1,53.2*,19.7*,44.9*,48.0*,25.8
Cc1c(C(=O)OCc2nc3ccsc3c(=O)[nH]2)oc2ccccc12,8.4,-20.9,0.4,-4.1,48.9*,0.8
COc1ccc(S(=O)(=O)Oc2c(OC)cc(C(=S)N3CCOCC3)cc2OC)cc1,2.6,-16.2,1.0,-3.6,11.5,-17.8
Cc1cc(Cn2nc(C(=O)NCc3cccs3)cc2-c2ccccc2)on1,-9.7,-7.6,-0.4,5.6,34.7,-5.3
Cc1ccc(CNC(=O)c2cc3c(=O)n4ccccc4nc3n(Cc3ccco3)c2=N)cc1,-1.2,-48.3,-0.1,8.1,45.8,-32.6
C=CCn1c(CCC(=O)Nc2ccc(C)c(Cl)c2)nnc1SCC(=O)Nc1ccccc1C,6.6,-16.5,16.1*,-1.1,43.4,-24.7
COc1ccccc1N(Cc1ccccc1)S(=O)(=O)c1cccc(C(=O)Nc2cc(C)ccn2)c1,7.8,4.9,0.3,-10.1,9.7,-14.3
N#Cc1c(NC(=O)c2ccc(-c3ccccc3[N+](=O)[O-])o2)sc2c1CCCC2,-5.6,-2.6,-0.6,27.6*,69.9,20.8
CCCCc1nc(NCCO)c(C#N)c2c1CCCC2,-8.1,50.1*,0.8,0.5,15.1,-39.7
CCCC(=O)NC(=S)N1CCN(c2ccc([N+](=O)[O-])cc2)CC1,-11.1,-8.9,-0.2,25.3*,9.9,-75.7
Cc1ccccc1-c1cc2c(nn1)-c1ccccc1C2=O,-7.2,-38.0,0.1,25.2*,72.0*,-14.4
O=C(NCCc1ccco1)C(=O)NCC1CCCN1S(=O)(=O)c1ccccc1 (stereo unspecified),-3.8,-27.6,3.8,4.6,29.6,22.3
Cn1c(=O)cc(OCCCC(=O)N2CCN(c3ccccc3)CC2)c2ccccc21,-7.0,-19.0,1.6,29.7*,4.0,-29.3
NC(=O)c1ccsc1NC(=O)COC(=O)c1nc(Cl)ccc1Cl,15.4,-7.7,6.6,4.7,18.7,-5.4
O=C1C(Cl)=C(Nc2ccc(O)cc2)C(=O)c2ccccc21,-8.9,44.9*,-1.3,21.6,156.2*,43.9*
S=C(NCc1ccccc1Cl)Nc1ccccc1Cl,2.5,-0.1,2.1,-15.5,26.6,-13.1
C=CCC1c2cccc(C(=O)OC)c2C(=O)N1c1ccccc1 (stereo unspecified),-8.1,-15.0,0.0,23.7*,26.9,-11.9
CCc1sc(C(=O)NCCc2ccc(S(N)(=O)=O)cc2)cc1Br,-12.2,-11.4,-0.2,28.6*,18.4,-6.7
COC(=O)c1c(C)oc2ccc(N(C(=O)c3ccncc3)S(=O)(=O)c3ccc4ccccc4c3)cc12,-6.2,-13.2,5.8,15.1,19.3,-16.8
COc1ccc(CC(=O)NCCS(=O)(=O)N2CCN(c3ccc(F)cc3)CC2)cc1OC,5.4,-10.9,8.9,-4.7,8.4,-32.6
SMILES,CHO-K1 Ca PAM,CHO parental Ca,CHO-K1 Ca ag,CHO-K1 Ca antag,OX1R antag-1,OX1R antag-2
CC1(C)CC(=O)C=C(Nc2ccc([N+](=O)[O-])cc2)C1,5.1,-8.0,1.9,-4.7,28.5*,-15.6
O=C(OCC(=O)N1CCCCCC1)c1ccc(Cl)c(S(=O)(=O)N2CCCC2)c1,-10.5,-12.2,15.7*,16.8,14.5,-18.7
COc1ccc2cc3cc(C(=O)NCc4ccccn4)oc3nc2c1,12.3,-31.4,0.5,-3.1,60.6*,-16.3
O=C(c1cc(COc2cccc3cccnc23)on1)N1CCC[C@H]1CO,6.7,.,0.6,9.6,.,.
CCOC(=O)c1c(NC(=O)CN2C(=O)NC3(CCCCC3C)C2=O)sc(C)c1CC (stereo unspecified),-16.2,-29.2,22.6*,16.2,22.5,-31.9
COc1ccccc1C(=O)NC(=O)COC(=O)c1ccc([N+](=O)[O-])cc1,7.1,-18.1,0.7,-5.3,49.6*,-16.0
COC(=O)c1cc(=O)nc(NN=C2c3ccccc3-c3ccccc32)s1,3.9,.,1.7,3.9,.,.
CCC(C)(C)n1nnnc1C(c1ccc(F)cc1)N1CCC(C(N)=O)CC1 (stereo unspecified),4.9,-14.3,0.0,-6.9,7.1,-5.9
O=C(COc1ccccc1)Nc1cccc(-c2nnc(-c3ccccc3)o2)c1,8.8,-6.5,3.6,5.6,61.7,-7.9
O=[N+]([O-])c1ccccc1Nc1nc(-c2cccnc2)cs1,10.1,-16.8,2.4,-7.4,60.4*,0.1
CC1N(C)c2cccc3cccc(c23)N1C,20.9,1.9,1.8,-21.3,70.2*,-10.9
C[C@@H]1CN([C@@H](C)CO)C(=O)CCCn2nncc2CO[C@H]1CN(C)S(=O)(=O)c1cn(C)cn1,-1.0,.,-0.2,0.8,.,.
Cc1cc(C)c(NC(=O)CSc2nc3ccccc3c(=O)n2CCCN2CCOCC2)c(C)c1,4.2,-18.8,0.5,20.2,0.8,0.9
COc1cccc(N=Nc2ccc(O)c3ncccc23)c1,-6.2,55.5*,41.4*,34.6*,10.3,49.3*
O=C(OCC(=O)N1CCCCC1)c1ccc2c(c1)C(=O)N(Cc1ccco1)C2=O,-4.3,-16.2,0.9,-2.9,32.6*,-6.8
Cc1ccc(NC(=O)CCN2C(=O)c3ccccc3C2=O)c(C)c1,4.4,-6.8,1.3,-7.5,0.1,-14.3
CN1CCCN(C(=O)CC2(CC(=O)O)CCCCC2)CC1,5.6,13.5,0.5,-15.6,1.6,1.5
COc1cc(C=C2NC(=O)NC2=O)ccc1O,27.1,.,0.8,-19.7,.,.
O=C(CC(=O)c1ccccc1)CS(=O)(=O)c1ccccc1,15.2,.,-0.4,-2.0,.,.
CC(=O)N[C@@H](Cc1c[nH]c2ccccc12)C(=O)OCC(=O)Nc1ccc(S(=O)(=O)N(C)C)cc1,-3.0,-4.9,0.6,-3.4,1.9,-2.4
CN(c1ccccc1C(=O)Nc1ccc(S(=O)(=O)N2CCOCC2)cc1)S(=O)(=O)c1ccccc1,-12.0,-13.8,0.7,11.2,21.0,-12.6
Cc1ccccc1-c1nc2ccccc2c(=O)o1,-10.5,.,-0.7,36.2*,.,.
CC(CC(=O)Nc1ccc(Cl)c([N+](=O)[O-])c1)c1ccccc1 (stereo unspecified),-6.5,60.3*,3.3,17.1,90.8*,66.3*

# High-throughput results deposited in PubChem BioAssay by The Scripps Research Institute Molecular Screening Center.
